From PubChem BioAssay
APJ antagonist: antagonists of human apelin receptor APJ, primary screen, CHO-K1 cells, beta-arrestin complementation, luminescence. P35414. inhibition, % at 20 µM. 330,000 compounds, 0.32% hits. AID 2521, 2010;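 active = inhibition above about 40% at 20 µM, limit read from the data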;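 also: cells challenged with 10 nM apelin-13 agonist together with compound; plate controls were apelin-13 plus DMSO wells for no effect and DMSO wells lacking apelin-13 for full effect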
APJ agonist: agonists of human apelin receptor APJ, primary screen, CHO-K1 cells, PathHunter beta-arrestin, luminescence. 330,000 compounds, 0.11% hits. 0% DMSO wells, 100% apelin. activation, % at 20 µM. AID 2520, 2010;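 active = activation more than six SD over the plate average, tested at 20 µM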;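 also: 0% = DMSO alone and 100% = apelin-13 at 10 nM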
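Incubation: overnight seeding, 90 min compound at 25 °C, 1 h detection; test system: PathHunter CHO-K1 APJ (AGTRL-1) beta-arrestin reporter cells; amount: 1000 cells/well; doses: one dose, 20 µM compound, 1% DMSO; measured by: beta-gal luminescence; measure: agonist-driven arrestin binding to APJ; benchmarks: negative DMSO alone, positive Apelin-13 at 10 nM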
CXCR6 inh: CXCR6 receptor inhibitors, primary screen, cell-based, beta-arrestin, luminescence, CHO-K1 PathHunter, 1536-well | C-X-C chemokine receptor type 6 (Homo sapiens), O00574 | 360,000 compounds, 0.36% hits | inhibition, % at 20 µM; in the data active = inhibition above about 34%, passing the limit was not always enough;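 also: antagonist mode with CXCL16 agonist at 10 nM final; 0% = 10 nM CXCL16 with DMSO and 100% = unstimulated wells without agonist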
CCR6 antag: CCR6 receptor antagonists, primary screen, cell-based, CHO-K1, luminescence, beta-arrestin, uHTS. inhibition, % at 20 µM. CHO-K1 CCR6 PathHunter beta-arrestin, CCL20-stimulated. 340,000 compounds, 0.49% hits;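 active = compounds whose inhibition of the agonist-driven luminescence signal at 20 µM reaches about 50%, limit read from the data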;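 also: cells stimulated with CCL20 at 14 nM final; plate controls were DMSO with CCL20 for no effect and DMSO without agonist for full effect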
B2AR ag: beta2AR agonists driving receptor internalization, primary screen, cell-based, FAP fluorogen, flow cytometry; Am2.2-beta2AR cells; response, % (test concentration not listed); 340,000 compounds, 0.43% hits; AID 504454, 2011;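 active = response above a set limit, near 3 SD of response in nonfluorescent compounds, cut at about 42% in these data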
Target sequence (P07550 whole entry, looked up): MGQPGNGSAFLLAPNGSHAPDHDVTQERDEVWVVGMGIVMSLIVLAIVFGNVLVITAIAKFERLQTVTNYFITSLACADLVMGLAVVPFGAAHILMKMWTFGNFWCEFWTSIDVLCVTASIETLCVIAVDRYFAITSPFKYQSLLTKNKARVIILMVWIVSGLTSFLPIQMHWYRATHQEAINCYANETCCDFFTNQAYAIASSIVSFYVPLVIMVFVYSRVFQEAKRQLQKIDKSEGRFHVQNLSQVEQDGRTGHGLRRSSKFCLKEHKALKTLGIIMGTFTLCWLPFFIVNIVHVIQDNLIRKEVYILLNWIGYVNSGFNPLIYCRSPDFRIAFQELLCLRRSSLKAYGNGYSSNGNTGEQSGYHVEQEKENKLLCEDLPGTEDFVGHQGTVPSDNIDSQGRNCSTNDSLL
PfG6PD inh: PfG6PD enzyme inhibitors, primary screen, biochemical, fluorescence intensity, uHTS | PfGluPho enzyme, NADPH resazurin-diaphorase fluorescence | inhibition, % at 20 µM | 350,000 compounds, 0.78% hits | AID 504690, 2011;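 active = inhibition reaching at least a set limit at 20 µM in the primary screen, cut at about 59% in these data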;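 also: 0% = DMSO wells with substrate and 100% = DMSO wells lacking glucose-6-phosphate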
APJ antag conf: APJ antagonists blocking beta-arrestin recruitment, confirmation, cell-based, luminescence, single concentration, uHTS hits. shares compounds with APJ antagonist. antagonist mode. inhibition, % at 20 µM. 950 compounds, 66% hits; in the data active = inhibition above about 50%
* hit, by the source's call; nt = no result shown. A selection: hits, their analogues and other compounds. The true share with any hit is near 1.7%.

SMILES | APJ antagonist | APJ agonist | CXCR6 inh | CCR6 antag | B2AR ag | PfG6PD inh | APJ antag conf
CC(=O)Nc1cc(C(=O)OCC(=O)c2ccc(Cl)cc2Cl)ccc1C | 52* | -7 | 6 | 12 | -11 | 13 | 25
Cn1c(=O)n(C)c2cc([N+](=O)[O-])c(N3CCN(C(=O)c4cccc(F)c4)CC3)cc21 | 17 | -5 | 18 | 22 | -1 | 0 | nt
CS(=O)(=O)c1ccc(C(=O)OCC(=O)N2CCOCC2)cc1[N+](=O)[O-] | nt | nt | -11 | nt | nt | nt | nt
COc1cc(/C=C2/SC(=S)N(CC3CCCO3)C2=O)ccc1O (stereo unspecified) | 48* | -4 | 42* | 73* | 2 | -16 | 88*
COc1ccc(/C=N/NC(=O)c2cc(C)n(-c3ccccc3)c2C)cc1OC | -12 | 0 | -3 | 7 | 6 | -12 | nt
COc1ccc(-c2nc(-c3ccccn3)ncc2S(C)(=O)=O)cc1 | 14 | -2 | 0 | 12 | 2 | -13 | nt
COc1ccc(C(C)=O)cc1Cn1c(C)c(C(=O)NCc2ccc3c(c2)OCO3)sc1=O | nt | nt | 1 | nt | nt | nt | nt
COc1cc(/C=C(\C#N)c2nc3ccccc3s2)cc([N+](=O)[O-])c1O | 51* | -9 | 44* | 60* | 2 | -9 | 88*
Cc1cccc(NC(=O)CN2C(=O)N/C(=C/c3ccc(C)o3)C2=O)c1 | nt | nt | -5 | 17 | 9 | 48 | nt
Oc1cc2c(cc1O)C(c1ccccc1)CNCC2 (stereo unspecified) | 2 | -1 | -4 | 14 | -12 | 47 | nt
O=C1Nc2ccccc2C1Cc1ccccc1 (stereo unspecified) | -5 | -3 | 7 | -9 | 4 | 30 | nt
Cc1ccc(N=Nc2c(=O)[nH]n3c(=O)cc(C)[nH]c23)cc1 | 43* | -7 | 17 | 27 | 12 | -3 | 62*
CCOC(=O)C1CCCN(c2c(NCCN(CC)c3ccccc3)c(=O)c2=O)C1 (stereo unspecified) | 40* | 0 | 3 | 8 | 5 | -1 | 4
CC(=O)c1ccc(NC(=O)CCC(=O)OCC(=O)c2cccc([N+](=O)[O-])c2)cc1 | 43* | -14 | 22 | 55* | -12 | -15 | 77*
Cn1cccc1/C=C(/C#N)C(N)=S | 41* | -9 | 8 | 29 | -8 | -6 | 58*
CCc1c(O)nc(SCc2ccccc2)n(C(C)CC)c1=O (stereo unspecified) | -14 | 0 | 5 | 5 | 0 | -14 | nt
Cc1cc(=O)oc2cc(OC(C)C(=O)Nc3ccc(N4CCCCC4)cc3)ccc12 (stereo unspecified) | -3 | 2 | -4 | -7 | 14 | 6 | nt
COc1ccc(-c2cc(-c3ccccc3)nc(NN)n2)cc1OC | 57* | -13 | 43* | 86* | -2 | 0 | 129*
O=C(CNC(=O)c1ccco1)NCC(=O)OCC(=O)c1ccc(Cl)c([N+](=O)[O-])c1 | 82* | -33 | 58* | 89* | 1 | -91 | 147*
O=C(COC(=O)c1cccnc1Cl)c1ccc(Cl)cc1Cl | 58* | -13 | 15 | 21 | 2 | -17 | 60*
CCCCS(=O)(=O)/C=C\C=C/S(=O)(=O)CCCC | 69* | -7 | 78* | 81* | 40 | 23 | 89*
CC(C)C(=O)N1CCCC1(C)C(=O)N(C)Cc1cccc2ccccc12 (stereo unspecified) | nt | nt | -2 | nt | nt | nt | nt
CC(=O)c1cccc(-c2ccnc3c2CC(C(=O)Nc2cccc(OC(F)(F)F)c2)O3)c1 (stereo unspecified) | nt | nt | -4 | nt | nt | nt | nt
O=C1C=CC(=Nc2cccc3c2C(=O)c2ccccc2-3)O1 | nt | nt | -6 | -14 | 7 | -13 | nt
CCn1c(SCC(=O)Nc2ccc(OC)c(S(=O)(=O)N3CCCCC3)c2)nnc1C1CC1 | -26 | -6 | 1 | 0 | -2 | -5 | nt
SMILES | APJ antagonist | APJ agonist | CXCR6 inh | CCR6 antag | B2AR ag | PfG6PD inh | APJ antag conf
O=C(CN1C(=O)C2C3CC(C(Br)C3Br)C2C1=O)OCC(=O)c1cccc([N+](=O)[O-])c1 (stereo unspecified) | 44* | -7 | 26 | 42 | -4 | 5 | 59*
Cc1c(Cl)cccc1NC(=S)NNc1ncc(C(F)(F)F)cc1Cl | 72* | -14 | 53* | 87* | 12 | -6 | 117*
CC(C)C(=O)Nc1cccc(C(=O)OCC(=O)c2ccc(Cl)cc2Cl)c1 | 49* | -5 | 2 | 36 | -1 | 8 | 50*
C=CCNC(=S)N/N=C(\C)c1ccccn1 | 67* | -6 | 20 | 50 | 14 | 37 | 48
CCCCCCn1c(SCC(C)C)nc2c1c(=O)[nH]c(=O)n2C | -23 | -4 | -4 | 3 | -8 | -6 | nt
CSC(=NCc1ccco1)NC#N | 44* | 2 | 4 | 5 | 9 | -9 | -1
Cc1c2ccccc2cc[n+]1CCCS(=O)(=O)[O-] | -5 | -2 | 2 | 7 | 1 | -5 | nt
COc1ccc(-c2cc(C)no2)cc1S(=O)(=O)N1CCOc2ccc(C)cc21 | -35 | 11 | 7 | 0 | 3 | 8 | nt
COc1ccc(NC(=O)CS(=O)(=O)c2cn(CC(=O)N(C(C)C)C(C)C)c3ccccc23)c(OC)c1 | -81 | -3 | -6 | 5 | 7 | -4 | nt
Cc1ccccc1S(=O)(=O)NC(=O)C1(C)CCN1C(=O)CC1CCCC1 (stereo unspecified) | nt | nt | 1 | nt | nt | nt | nt
COc1cccc(C(=O)NC(=S)Nc2cccnc2)c1 | 21 | -5 | 23 | 34 | 3 | 1 | nt
Cc1ccc(OC(C)C(=O)N2CC(=O)Nc3ccccc32)cc1 (stereo unspecified) | 14 | -2 | -7 | 22 | -2 | -16 | nt
O=C(c1ccccc1)c1ccc2nc(-c3ccco3)c(-c3ccco3)nc2c1 | -15 | 7 | 13 | 34 | 9 | 35 | nt
Nc1ccc(-c2c3ccc(=O)cc-3oc3cc(O)ccc23)c(C(=O)O)c1 | 43* | -9 | 26 | 39 | -23 | 0 | 66*
CC(C)(C)C1C/C(=C/c2ccccn2)C(=O)/C(=C/c2ccccn2)C1 (stereo unspecified) | 45* | -8 | 32 | 65* | 85* | 27 | 46
Cc1ccc(-c2cc(-c3ccccc3)nc(NN)n2)cc1 | 78* | -15 | 29 | 64* | 6 | 4 | 140*
